Key:
[1] = target: T1, Prostaglandin E synthase (Homo sapiens) (UniProt O14684); assay: Inhibition of microsomal PGES1 isolated from IL-1beta-stimulated human A549 cells assessed as residual activity at 10 uM preincubated for 15 mins followed by substrate addition measured after 1 min by RP-HPLC analysis relative to control; type: cell-free
T1 sequence (whole entry): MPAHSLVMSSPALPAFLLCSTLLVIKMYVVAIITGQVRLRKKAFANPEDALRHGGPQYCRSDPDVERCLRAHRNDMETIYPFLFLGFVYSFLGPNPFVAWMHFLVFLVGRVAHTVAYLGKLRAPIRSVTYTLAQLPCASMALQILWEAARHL
In short: (§1)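 Enzyme source: microsomes from A549 cells, cultured 16 h at 37 °C and 5% CO2, then given fresh medium and induced with IL-1β (1 ng/mL) for 72 h. Microsomes were prepared by sonication and centrifugation at 174000g. Membranes in 0.1 M potassium phosphate pH 7.4 with 2.5 mM GSH were preincubated with compound or DMSO vehicle for 15 min at 4 °C. PGH2 (20 μM final) was added and the reaction ran 1 min at 4 °C. It was stopped with FeCl2/citric acid containing 11β-PGE2 as internal standard. PGE2 was measured by SPE and RP-HPLC; n = 3–4, mean + SEM.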

Prostaglandin E synthase = target: T2, Prostaglandin E synthase (Homo sapiens, UniProt O14684); assay: Inhibition of microsomal PGES1 isolated from IL-1beta-stimulated human A549 cells preincubated for 15 mins followed by substrate addition measured after 1 min by RP-HPLC analysis; type: cell-free; in short: as §1
T2 sequence (O14684 whole entry): T1 sequence (whole entry)

[2] = target: T3, Prostaglandin G/H synthase 1 (Ovis aries, UniProt P05979); assay: Inhibition of ovine COX-1 using arachidonic acid as substrate preincubated for 5 mins followed by substrate addition measured after 5 mins by HPLC analysis
T3 sequence (P05979 whole entry): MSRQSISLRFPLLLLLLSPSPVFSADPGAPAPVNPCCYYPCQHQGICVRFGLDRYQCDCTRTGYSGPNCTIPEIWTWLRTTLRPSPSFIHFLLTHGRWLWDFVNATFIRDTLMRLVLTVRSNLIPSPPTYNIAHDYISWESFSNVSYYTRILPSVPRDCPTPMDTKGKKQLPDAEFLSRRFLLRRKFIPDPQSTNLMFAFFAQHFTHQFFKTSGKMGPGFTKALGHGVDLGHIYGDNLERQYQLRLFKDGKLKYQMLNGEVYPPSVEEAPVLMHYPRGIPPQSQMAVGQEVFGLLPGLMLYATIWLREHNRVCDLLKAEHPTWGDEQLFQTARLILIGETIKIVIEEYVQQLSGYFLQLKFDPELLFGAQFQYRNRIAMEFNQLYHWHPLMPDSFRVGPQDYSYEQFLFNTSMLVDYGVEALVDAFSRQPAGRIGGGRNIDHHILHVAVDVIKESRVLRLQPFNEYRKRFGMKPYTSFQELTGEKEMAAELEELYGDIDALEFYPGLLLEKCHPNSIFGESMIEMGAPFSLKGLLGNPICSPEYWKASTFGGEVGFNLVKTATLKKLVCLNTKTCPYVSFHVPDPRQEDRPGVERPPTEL

[3] = target: T4, Prostaglandin G/H synthase 2 (Homo sapiens, UniProt P35354); assay: Inhibition of human recombinant COX-2 using arachidonic acid as substrate preincubated for 5 mins followed by substrate addition measured after 5 mins by HPLC analysis
T4 sequence (P35354 whole entry): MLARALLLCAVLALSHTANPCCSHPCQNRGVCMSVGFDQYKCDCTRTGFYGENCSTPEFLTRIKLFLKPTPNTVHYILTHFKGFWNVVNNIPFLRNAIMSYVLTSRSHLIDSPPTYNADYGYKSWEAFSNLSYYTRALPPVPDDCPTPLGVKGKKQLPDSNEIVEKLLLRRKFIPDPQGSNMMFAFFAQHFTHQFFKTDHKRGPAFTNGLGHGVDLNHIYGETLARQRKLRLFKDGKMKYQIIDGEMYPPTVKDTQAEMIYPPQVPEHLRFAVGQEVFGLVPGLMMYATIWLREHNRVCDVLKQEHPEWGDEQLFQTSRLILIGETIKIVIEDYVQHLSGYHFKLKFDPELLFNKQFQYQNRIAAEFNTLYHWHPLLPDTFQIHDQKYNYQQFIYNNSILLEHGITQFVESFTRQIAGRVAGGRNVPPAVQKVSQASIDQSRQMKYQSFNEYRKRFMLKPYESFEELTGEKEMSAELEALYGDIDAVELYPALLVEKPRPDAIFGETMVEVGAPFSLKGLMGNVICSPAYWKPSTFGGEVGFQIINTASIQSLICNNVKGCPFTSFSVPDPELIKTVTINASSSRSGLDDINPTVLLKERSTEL

[4] = target: T5, Prostaglandin G/H synthase 1 (Ovis aries) (UniProt P05979); assay: Inhibition of ovine COX-1 using arachidonic acid as substrate assessed as residual activity at 10 uM preincubated for 5 mins followed by substrate addition measured after 5 mins by HPLC analysis relative to control
T5 sequence (whole entry): T3 sequence (P05979 whole entry)

SK-N-SH = assay: Cytotoxicity against human SK-N-SH cells after 48 hrs by MTT assay; type: functional, cell-based
[5] = Cytotoxicity against human IMR32 cells after 48 hrs by MTT assay; type: functional, cell-based; settings: IMR-32, 48 h
[6] = Cytotoxicity against human NB39 cells after 48 hrs by MTT assay; type: functional, cell-based; settings: NB39, 48 h
[7] = target: T3, Prostaglandin G/H synthase 1; assay: Inhibition of ovine COX-1 using arachidonic acid as substrate assessed as PGE2 formation after 2 mins by LC-MS/MS analysis
[8] = target: T4, Prostaglandin G/H synthase 2; assay: Inhibition of human COX-2 using arachidonic acid as substrate assessed as PGE2 formation after 2 mins by LC-MS/MS analysis

IC50 [7]	IC50 [8]	Structure (SMILES)	Activity [1]	IC50 (Prostaglandin E synthase)	IC50 [2]	IC50 [3]	Activity [4]	IC50 (SK-N-SH)	IC50 [5]	IC50 [6]
		CC(=O)O[C@@H]1CC[C@]2(C)C3=C(CC[C@H]2C1(C)C)[C@@]1(C)CC[C@@H]([C@H](CCC=C(C)C)C(=O)O)[C@]1(C)CC3	36.8%	400 nM	> 10 µM	> 10 µM	63.2%			
		CC(C)=CCC[C@H](C(=O)O)[C@H]1CC[C@]2(C)C3=C(CC[C@@]12C)[C@@]1(C)CCC(=O)C(C)(C)[C@H]1CC3 [BETA-ELEMONIC ACID]	16.7%	900 nM	> 10 µM	> 10 µM	81.1%			
		CC(C)[C@@H]1CC[C@]2(C)[C@H](CC=C3[C@@H]4CC(C)(C)CC[C@]4(C)CC[C@]32C)[C@@]1(C)CCC(=O)O	74.1%	> 10000 nM						
		C=C(C)[C@@H]1CC[C@]2(C)CC[C@]3(C)[C@H](CC[C@@H]4[C@@]5(C)CC[C@H](OC(C)=O)[C@](C)(C(=O)O)[C@@H]5CC[C@]43C)[C@@H]12	51.4%	10000 nM				4.1 µM	4.1 µM	4.1 µM
		CC(=O)O[C@@H]1CC[C@]2(C)[C@H]3CC[C@@]4(C)[C@H]([C@H](CCC=C(C)C)C(=O)O)CC[C@]4(C)C3=CC[C@H]2C1(C)C	20.6%	400 nM	> 10 µM					
		C=C(C)[C@@H]1CC[C@]2(CO)CC[C@]3(C)[C@H](CC[C@@H]4[C@@]5(C)CC[C@H](OC(C)=O)[C@](C)(C(=O)O)[C@@H]5CC[C@]43C)[C@@H]12	31.1%	900 nM	> 10 µM	> 10 µM	90.7%			
		CC(C)=CCC[C@H](C(=O)O)[C@@H]1CC[C@]2(C)C3=C(CC[C@@]12C)[C@@]1(C)CC[C@@H](O)C(C)(C)[C@@H]1CC3	3.5%	1100 nM	> 10 µM		81.9%			
		CC(C)[C@@H]1CC[C@]2(C)[C@H](CC=C3[C@@H]4[C@@H](C)[C@H](C)CC[C@]4(C)CC[C@]32C)[C@@]1(C)CCC(=O)O	92.4%	> 10000 nM						
> 10 µM	> 10 µM	C=C(C)[C@@H]1CC[C@]2(C)[C@H](CC=C3[C@@H]4[C@@H](C)[C@H](C)CC[C@]4(C)CC[C@]32C)[C@@]1(C)CCC(=O)O	83.9%	> 10000 nM						
		CC(C)=CCC[C@H](C(=O)O)[C@@H]1CC[C@]2(C)C3=C(CC[C@@]12C)[C@@]1(C)CC[C@H](O)C(C)(C)[C@@H]1CC3	29.2%	1200 nM	> 10 µM	> 10 µM	82.3%			
		C=C(C)[C@@H]1CC[C@]2(C)CC[C@]3(C)[C@H](CC[C@@H]4[C@@]5(C)CC[C@H](O)[C@](C)(C(=O)O)[C@@H]5CC[C@]43C)[C@@H]12	43.1%	8500 nM				4.1 µM	4.1 µM	4.1 µM
		CC(C)[C@@H]1CC[C@]2(C)[C@H](C(=O)C=C3[C@@H]4[C@@H](C)[C@H](C)CC[C@]4(C)CC[C@]32C)[C@@]1(C)CCC(=O)O	21.6%	1000 nM	> 10 µM	> 10 µM	64.8%			
		CC(C)=CCC[C@H](C(=O)O)[C@@H]1CC[C@]2(C)C3=CC[C@H]4C(C)(C)[C@H](O)CC[C@]4(C)[C@H]3CC[C@@]12C	29.6%	3000 nM	> 10 µM	> 10 µM	69.6%			

From ChEMBL document CHEMBL3286230, “Tetra- and pentacyclic triterpene acids from the ancient anti-inflammatory remedy frankincense as inhibitors of microsomal prostaglandin E(2) synthase-1” (J Nat Prod, 2014)
